The results in this text go back to ChEMBL document CHEMBL3525910, “Pharmacokinetics of oral D-serine in D-amino acid oxidase knockout mice” (Drug Metab Dispos, 2012).

For orientation: AUC(0-t) means the area under the concentration-time curve up to a stated or last time point. One may read the Tmax as the time at which the peak concentration occurs. As usually defined, the AUC(0-inf) is the area under the concentration-time curve extrapolated to infinity. The term Cmax denotes the maximum level reached in the sampled fluid or tissue.

Assay type in all cases: ADME, organism-based
Data set [1] in a line: AUC (0 to last) in wild-type mouse at 30 mg/kg, po. Also noted: time 0 - last, dose 30 mg/kg, route oral. Particulars: plasma; call rule not given here. The gist of the method:
(§1)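 Mice (wild-type 129SvEv or DAAO knockout; n = 3–6 per time point, n = 2 at 120 and 240 min for the group also given CBIO 30 mg/kg in 10% DMSO/0.9% saline) dosed orally, 10 ml/kg, with D-serine 30 mg/kg. Cardiac-puncture blood taken at 30, 60, 120, 240 min into heparin tubes and spun to plasma. Methanol extraction, derivatization, then HPLC fluorescence (ex 344/em 443 nm). Parameters from noncompartmental analysis.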

Data set [2] in a line: Tmax in DAAO knockout mouse at 30 mg/kg, po. Particulars: in vivo. Also noted: dose 30 mg/kg, route oral. The gist of the method:
as §1

Data set [3] in a line: Tmax in wild-type mouse at 30 mg/kg, po. Also noted: dose 30 mg/kg, route oral. The following applies: in vivo. An outline of the steps:
as §1

Data set [4] concerns Cerebellum. The data set is described as follows: Drug uptake in DAAO knockout mouse cerebellum at 30 mg/kg, po after 1 hr. On the set-up: dose 30 mg/kg, route oral. Particulars: in vivo. An outline of the steps: (§2)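 Wild-type or DAAO knockout mice were given D-serine 30 mg/kg orally. At 1 h, cerebellum and frontal cortex were excised, weighed and frozen at −80°C. Tissue was homogenized and sonicated in 20 volumes (w/v) methanol and spun at 50,000g for 15 min at 4°C. The supernatant was dried, derivatized for 2 min at room temperature, and D-serine was quantified by C18 HPLC with fluorescence detection.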

Data set [5] concerns Cerebellum. Description: Drug uptake in wild-type mouse cerebellum at 30 mg/kg, po after 1 hr. On the set-up: dose 30 mg/kg, route oral. The following applies: in vivo. The gist of the method:
as §2

The nature of data set [6]: AUC (0 to last) in DAAO knockout mouse at 30 mg/kg, po. Particulars: plasma. On the set-up: time 0 - last, dose 30 mg/kg, route oral. The gist of the method: (§3)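 DAAO knockout mice were dosed orally (10 ml/kg) with D-serine 30 mg/kg, n = 3–6 per time point, and plasma was taken at 30–240 min. D-serine was measured by methanol extraction, derivatization and reversed-phase HPLC with fluorescence detection. Cmax and Tmax are observed values. t½ = 0.693/λz with uniform weighting. AUClast is by the log-linear trapezoidal rule, with variance by Bailer's method.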

Data set [7] can be described thus: Tmax in wild-type mouse at 30 mg/kg, po in presence of CBIO. Also noted: dose 30 mg/kg, route oral. Particulars: in vivo. The gist of the method: as §1
Data set [8] can be described thus: AUC (0 to infinity) in wild-type mouse at 30 mg/kg, po in presence of CBIO. Also noted: time infinity, dose 30 mg/kg, route oral. Particulars: plasma. An outline of the steps:
as §1

Data set [9] in a line: AUC (0 to infinity) in wild-type mouse at 30 mg/kg, po. On the set-up: time infinity, dose 30 mg/kg, route oral. The following applies: plasma. An outline of the steps: as §1
The subject of data set [10] is Cortex. Description: Drug uptake in wild-type mouse cortex at 30 mg/kg, po after 1 hr. Also noted: dose 30 mg/kg, route oral. The following applies: in vivo. An outline of the steps:
as §2

Data set [11] can be described thus: Elimination half life in DAAO knockout mouse at 30 mg/kg, po. Also noted: dose 30 mg/kg, route oral. The following applies: in vivo, read-out: beta t1/2. An outline of the steps:
as §3

Data set [12] can be described thus: AUC (0 to last) in wild-type mouse at 30 mg/kg, po in presence of CBIO. Also noted: time 0 - last, dose 30 mg/kg, route oral. The following applies: plasma. The gist of the method: as §1
The nature of data set [13]: Cmax in wild-type mouse at 30 mg/kg, po in presence of CBIO. Also noted: dose 30 mg/kg, route oral. Particulars: in vivo. An outline of the steps: as §1
Data set [14] is described as follows: Elimination half life in wild-type mouse at 30 mg/kg, po in presence of CBIO. Also noted: dose 30 mg/kg, route oral. The following applies: in vivo, read-out: beta t1/2 (converted). The gist of the method: as §1
Data set [15] in a line: Cmax in wild-type mouse at 30 mg/kg, po. Particulars: in vivo. On the set-up: dose 30 mg/kg, route oral. The gist of the method:
as §1

The nature of data set [16]: Elimination half life in wild-type mouse at 30 mg/kg, po. On the set-up: dose 30 mg/kg, route oral. Particulars: in vivo, read-out: beta t1/2 (converted). The gist of the method: as §1
The test system of data set [17] is Cortex. Description: Drug uptake in DAAO knockout mouse cortex at 30 mg/kg, po after 1 hr. Also noted: dose 30 mg/kg, route oral. Particulars: in vivo. The gist of the method:
as §2

Data set [18] in a line: Cmax in DAAO knockout mouse at 30 mg/kg, po. Particulars: in vivo. On the set-up: dose 30 mg/kg, route oral. An outline of the steps:
as §1

With `N[C@H](CO)C(=O)O` [(D)-SERINE], the AUC(0-t) in data set [1] stood at 40600 ng·h/mL; in data set [6] it was 95800 ng·h/mL; in [12], 65800 ng·h/mL. The Tmax in data set [2] is 2.7 h; in data set [3], 0.7 h; in [7] it was 1 h. In addition, the Drug uptake entry in the data set with Cerebellum [4] is “Active”; in the data set on Cerebellum [5] it was “Not Active”; in the data set on Cortex [10], “Active”; in the data set on Cortex [17] it was “Active”. Moreover, the AUC(0-inf) came to 80900 ng·h/mL in [8] and 46000 ng·h/mL in data set [9]. The half-life in data set [11] was above 10 h; in data set [14], 1.5 h; in [16] it was 1.2 h. Moreover, the results for the maximum concentration (Cmax) in data set [13], in data set [15] and in data set [18] were 24300 ng/mL, 19600 ng/mL and 27800 ng/mL, respectively.
